Results from ChEMBL document CHEMBL1153823, “Design, synthesis, and biological evaluation of new 5-HT4 receptor agonists: application as amyloid cascade modulators and potential therapeutic utility in Alzheimer's disease” (J Med Chem, 2009).
The source made the active and inactive calls. The rule behind the calls is not given here.

What was measured:
[1] = molecular target: T1, 5-hydroxytryptamine receptor 4 (Homo sapiens, UniProt Q13639); assay: Agonist activity at human 5HT4 isoform E receptor expressed in rat C6 cells assessed as cAMP accumulation at 10 nM by radio-immunoassay relative to 5HT; format: functional, cell-based
Summary of the method: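 C6 glial cells stably transfected with h5-HT4(e)R, grown to confluence, serum-free 4 h, then preincubated 15 min in serum-free medium with 5 mM theophylline and 10 µM pargyline. […] Stopped with ice-cold perchloric acid; cAMP by radioimmunoassay; response normalized to 5-HT maximum.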

[2] = molecular target: T1, 5-hydroxytryptamine receptor 4; assay: Displacement of [3H]GR-113808 from human 5HT4 isoform E receptor expressed in rat C6 cells at 10 nM by liquid scintillation counting; format: cell-based
Mus musculus [3] = assay: Increase in sAPPalpha levels in C57BL/6J mouse brain hippocampus at 5 mg/kg, sc after 90 mins by Western blot; format: functional, organism-based; design: dose 5 mg/kg
Summary of the method: (§1)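 Male C57BL/6j mice, 8 weeks, 23–27 g, 7–9 per group, single subcutaneous dose 5 mg/kg in 0.9% NaCl (saline controls 5 mL/kg). Killed 90 min later. Hippocampus and cortex sonicated in Tris/NaCl with protease inhibitors, spun 100000g 45 min. sAPPα immunoblot, normalized to β-actin densitometry, expressed as % of saline controls. One-way ANOVA with PLSD.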

[4] = Inhibition of amyloid beta (25-35) polymerization assessed as inhibition of fibril formation by UV-visible measurement
Summary of the method: (§2)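 Aβ25-35 (100 µM final) with agonist (10 µM final, added in MeOH) in 10 mM phosphate buffer pH 7.2, prepared at 4 °C. UV-visible spectra 190–600 nm at 15 °C read after 6 h; agonist-alone spectra subtracted, Aβ-alone control run in parallel. At least three independent measurements. IC50 obtained by least-squares sigmoidal fit, for agonists at least as active as curcumin.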

[5] = molecular target: T1, 5-hydroxytryptamine receptor 4; assay: Displacement of [3H]GR-113808 from human 5HT4 isoform E receptor expressed in rat C6 cells by liquid scintillation counting; format: cell-based
[6] = molecular target: T1, 5-hydroxytryptamine receptor 4; assay: Agonist activity at human 5HT4 isoform E receptor expressed in rat C6 cells assessed as cAMP accumulation by radio-immunoassay relative to 5HT; format: functional, cell-based
Summary of the method: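 C6 glial cells stably transfected with h5-HT4(e)R, grown to confluence, serum-free 4 h, then preincubated 15 min in serum-free medium with 5 mM theophylline and 10 µM pargyline.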

[7] = Inhibition of amyloid beta (25-35) polymerization assessed as inhibition of fibril formation at 10 uM by UV-visible measurement; summary of the method: as §2
Mus musculus [8] = assay: Increase in sAPPalpha levels in C57BL/6J mouse brain cortex at 5 mg/kg, sc after 90 mins by Western blot; format: functional, organism-based; design: dose 5 mg/kg; summary of the method: as §1

T1 sequence (Q13639 whole entry, canonical isoform): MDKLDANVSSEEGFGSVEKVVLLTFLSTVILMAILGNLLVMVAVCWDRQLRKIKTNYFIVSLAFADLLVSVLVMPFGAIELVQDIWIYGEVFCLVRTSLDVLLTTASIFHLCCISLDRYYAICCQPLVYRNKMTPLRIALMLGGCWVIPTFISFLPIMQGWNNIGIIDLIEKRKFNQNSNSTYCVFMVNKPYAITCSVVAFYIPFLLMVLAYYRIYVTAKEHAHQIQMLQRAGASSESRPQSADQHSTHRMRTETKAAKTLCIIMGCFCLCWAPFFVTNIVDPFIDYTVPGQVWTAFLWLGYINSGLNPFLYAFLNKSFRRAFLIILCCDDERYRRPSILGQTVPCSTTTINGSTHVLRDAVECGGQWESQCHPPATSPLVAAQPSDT

Emax [1] [%]	Activity [2] [%]	SMILES	also measured
< 10	30	COc1cc(N)c(Cl)cc1C(=O)OCCN1CCC(CNC(=O)CSc2ccccc2)CC1	
10	10	COc1cc(N)c(Cl)cc1C(=O)OCCN1CCC(CNC(=O)CCCCc2ccccc2)CC1	
10	10	COc1cc(N)c(Cl)cc1C(=O)OCCN1CCC(NC(=O)Cc2ccc(Br)cc2)CC1	
40	20	COc1cc(N)c(Cl)cc1C(=O)OCCN1CCC(CNC(=O)CC(C)C)CC1	
0	40	COc1cc(N)c(Cl)cc1C(=O)OCCN1CCC(CNC(=O)Cc2ccc(Br)cc2)CC1	
> 50	10	COc1cc(N)c(Cl)cc1C(=O)OCCN1CCC(NC(=O)Cc2ccccc2Cl)CC1	Ki [5]: 5 nM; EC50 [6]: 18 nM
	< 10	COc1cc(N)c(Cl)cc1C(=O)OCCN1CCC(NC(=O)CCCCc2ccccc2)CC1	
< 10	20	CCCC(=O)NCC1CCN(CCOC(=O)c2cc(Cl)c(N)cc2OC)CC1	
	20	COc1ccc(OC)c(/C=C/C(=O)NCC2CCN(CCOC(=O)c3cc(Cl)c(N)cc3OC)CC2)c1	
	< 10	COc1cc(N)c(Cl)cc1C(=O)OCCN1CCC(NC(=O)c2ccc(C)nc2O)CC1	
< 10	20	COc1cc(N)c(Cl)cc1C(=O)OCCN1CCC(NC(=O)CSc2ccccc2)CC1	
10	40	COc1ccc(OC)c(CC(=O)NCC2CCN(CCOC(=O)c3cc(Cl)c(N)cc3OC)CC2)c1	
0	10	COc1cc(N)c(Cl)cc1C(=O)OCCN1CCC(CNC(=O)c2ccsc2)CC1	
45	40	COc1cc(N)c(Cl)cc1C(=O)OCCN1CCCCC1	
	< 10	COc1cc(N)c(Cl)cc1C(=O)OCCN1CCC(NC(=O)CC2CCCCC2)CC1	
	0	CCCC(=O)NC1CCN(CCOC(=O)c2cc(Cl)c(N)cc2OC)CC1	
10	10	COc1cc(N)c(Cl)cc1C(=O)OCCN1CCC(CNC(=O)c2ccc(C)nc2O)CC1	
10	10	COc1cc(N)c(Cl)cc1C(=O)OCCN1CCC(NC(=O)c2ccccc2F)CC1	

More lines, now with the values behind:

SMILES	Emax [1] [%]	Activity [2] [%]	also measured
COc1cc(N)c(Cl)cc1C(=O)OCCN1CCC(NC(=O)CCCc2ccccc2)CC1	20	20	
COc1cc(N)c(Cl)cc1C(=O)OCCN1CCC(NC(=O)c2cccs2)CC1	< 10	20	
COc1cc(N)c(Cl)cc1C(=O)OCCN1CCC(CNC(=O)CC2CCCCC2)CC1	< -10	20	
COc1cc(N)c(Cl)cc1C(=O)OCCN1CCC(CNC(=O)CCC2CCCCC2)CC1	> 50	10	
COc1cc(N)c(Cl)cc1C(=O)OCCN1CCC(CNC(=O)CCCNS(=O)(=O)c2ccc(-c3ccccc3)cc2)CC1	< 10	10	
COc1cc(N)c(Cl)cc1C(=O)OCCN1CCC(NC(=O)CCc2ccccc2)CC1	< 10	20	
COc1cc(N)c(Cl)cc1C(=O)OCCN1CCC(CNC(=O)CCc2ccccc2)CC1	20	20	
COc1cc(N)c(Cl)cc1C(=O)OCCN1CCC(NC(=O)Cc2ccc([N+](=O)[O-])cc2)CC1	20	20	
COc1cc(N)c(Cl)cc1C(=O)OCCN1CCC(NC(=O)c2ccsc2)CC1	20	10	
COc1cc(N)c(Cl)cc1C(=O)OCCN1CCC(CNC(=O)c2ccccc2F)CC1	0	20	
COc1cc(N)c(Cl)cc1C(=O)OCCN1CCC(CNC(=O)Cc2ccccc2Cl)CC1	20	> 50	
COc1cc(N)c(Cl)cc1C(=O)OCCN1CCC(CNC(=O)CCc2cccs2)CC1	30	30	
COc1cc(N)c(Cl)cc1C(=O)OCCN1CCC(CNC(=O)c2cccs2)CC1	< 10	20	
COc1cc(N)c(Cl)cc1C(=O)OCCN1CCC(NC(=O)CCCNCCCc2ccc(CCCNCCCC(=O)NC3CCN(CCOC(=O)c4cc(Cl)c(N)cc4OC)CC3)cc2)CC1	> 50	10	Activity (Mus musculus [3]): Active; IC50 [4]: 9000 nM; Ki [5]: 14 nM; EC50 [6]: 9 nM; inhibition [7]: 49%; Activity (Mus musculus [8]): Active
COc1cc(N)c(Cl)cc1C(=O)OCCN1CCC(CNC(=O)CC(C)(C)C)CC1	10	10	
COc1cc(N)c(Cl)cc1C(=O)OCCN1CCC(CNC(=O)C(C)C)CC1	10	20	
COc1cc(N)c(Cl)cc1C(=O)OCCN1CCC(NC(=O)CCc2cccs2)CC1	10	10	
COc1cc(/C=C/C(=O)CC(=O)/C=C/c2ccc(O)c(OC)c2)ccc1O [CURCUMIN]			IC50 [4]: 10000 nM; inhibition [7]: 45%
COc1cc(N)c(Cl)cc1C(=O)OCCN1CCC(CNC(=O)Cc2ccc([N+](=O)[O-])cc2)CC1	> 50	40	
COc1cc(N)c(Cl)cc1C(=O)OCCN1CCC(NC(=O)c2ccc([N+](=O)[O-])o2)CC1		< 10	
COc1cc(N)c(Cl)cc1C(=O)OCCN1CCC(CNC(=O)CCCc2ccccc2)CC1	0	20	
COc1cc(N)c(Cl)cc1C(=O)OCCN1CCC(NC(=O)CCCNS(=O)(=O)c2ccc(C)cc2)CC1	10	10	
COc1cc(N)c(Cl)cc1C(=O)OCCN1CCC(NC(=O)CCCNCCCc2ccccc2)CC1	50		Ki [5]: 12 nM
COc1cc(N)c(Cl)cc1C(=O)OCCN1CCC(NC(=O)CCC2CCCCC2)CC1		0	
COc1cc(N)c(Cl)cc1C(=O)OCCN1CCC(CNC(=O)CCCNS(=O)(=O)c2ccc(C)cc2)CC1	> 70	> 50	Ki [5]: 2 nM; EC50 [6]: 68 nM
COc1cc(N)c(Cl)cc1C(=O)OCCN1CCC(NC(=O)CC(C)C)CC1	10	< 10	
